Test [1] relates to MRC5. As to the kind of experiment: Cytotoxicity against human diploid embryonic lung cell line hMRC-5 was observed at conc. upto 32 uM; (No cytotoxicity). The test is classed as functional, cell-based.
Test [2] has as its target Glutathione reductase (Plasmodium falciparum 3D7) (UniProt O15770). In words: Catalysis constant against Plasmodium falciparum glutathione reductase. In outline: (§1)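 Recombinant human or P. falciparum GR run as a quinone reductase without GSSG. Mix: 100 mM phosphate pH 7.0, 200 mM KCl, 100 μM NADPH, 1% DMSO, enzyme, and naphthoquinone at 10 levels from 10 to 400 μM. NADPH oxidation read at 340 nm (ε 6.22 mM⁻¹ cm⁻¹). Steady-state rates fitted to Michaelis–Menten by nonlinear regression to give Km and Vmax; kcat and kcat/Km calculated.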

For test [3], the target named is T1, Glutathione reductase, mitochondrial (Homo sapiens) (UniProt P00390).
T1 sequence (whole entry): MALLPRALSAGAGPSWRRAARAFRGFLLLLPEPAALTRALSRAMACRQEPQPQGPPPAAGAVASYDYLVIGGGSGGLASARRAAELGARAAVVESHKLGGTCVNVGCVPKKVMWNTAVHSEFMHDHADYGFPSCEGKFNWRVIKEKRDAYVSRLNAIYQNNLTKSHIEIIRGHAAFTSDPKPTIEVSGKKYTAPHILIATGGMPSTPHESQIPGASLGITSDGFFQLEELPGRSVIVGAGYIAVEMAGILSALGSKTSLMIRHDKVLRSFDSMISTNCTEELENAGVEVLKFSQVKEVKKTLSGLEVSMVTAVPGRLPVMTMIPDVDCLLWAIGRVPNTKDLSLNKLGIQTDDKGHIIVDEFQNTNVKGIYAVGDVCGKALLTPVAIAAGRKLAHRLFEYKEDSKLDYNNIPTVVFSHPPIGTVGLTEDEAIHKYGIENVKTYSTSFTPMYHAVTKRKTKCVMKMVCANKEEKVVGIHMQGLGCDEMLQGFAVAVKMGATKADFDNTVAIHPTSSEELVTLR
As to the kind of experiment: Catalysis constant against human glutathione reductase. A digest of the protocol: as §1

The target of test [4] is T1, Glutathione reductase, mitochondrial (Homo sapiens). In words: Ratio of Catalysis constant Michaelis-Menten constant of human glutathione reductase. A digest of the protocol: as §1
The target in test [5] is Glutathione reductase (Plasmodium falciparum 3D7) (UniProt O15770). In words: Ratio of Catalysis constant Michaelis-Menten constant of Plasmodium falciparum glutathione reductase. A digest of the protocol:
as §1

The record followed here is ChEMBL document CHEMBL1138849, “5-substituted tetrazoles as bioisosteres of carboxylic acids. Bioisosterism and mechanistic studies on glutathione reductase inhibitors as antimalarials” (J Med Chem, 2004).

Active and inactive are the calls of the source. No cut-off for these calls is given here.

Glutathione reductase (Plasmodium falciparum 3D7), sequence (O15770 whole entry): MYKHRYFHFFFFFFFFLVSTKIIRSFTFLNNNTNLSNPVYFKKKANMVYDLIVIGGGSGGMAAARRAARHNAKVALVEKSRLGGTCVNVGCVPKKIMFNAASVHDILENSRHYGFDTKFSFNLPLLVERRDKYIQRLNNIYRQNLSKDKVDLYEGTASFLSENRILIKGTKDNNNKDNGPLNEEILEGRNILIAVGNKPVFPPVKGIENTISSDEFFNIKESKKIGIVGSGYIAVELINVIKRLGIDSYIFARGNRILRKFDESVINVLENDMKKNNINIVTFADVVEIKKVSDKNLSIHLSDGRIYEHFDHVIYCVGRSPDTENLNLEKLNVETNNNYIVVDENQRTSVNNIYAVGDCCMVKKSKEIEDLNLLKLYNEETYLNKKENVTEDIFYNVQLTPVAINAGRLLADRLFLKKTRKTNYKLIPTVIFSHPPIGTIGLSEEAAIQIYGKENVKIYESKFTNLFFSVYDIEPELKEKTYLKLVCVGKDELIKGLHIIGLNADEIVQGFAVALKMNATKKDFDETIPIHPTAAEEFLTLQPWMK

As for `CC1=C(CCCCc2nnnn2CCC#N)C(=O)c2ccccc2C1=O`, the Cytotoxicity entry in test [1] is “inactive”.

Turning to `CC1=C(CCCc2nnnn2CCC#N)C(=O)c2ccccc2C1=O`, the Cytotoxicity result in test [1] is “inactive”.

Regarding `CC1=CC(=O)c2ccccc2C1=O`, the K cat in test [2] and in test [3] was 0.16 s⁻¹ throughout. Also, the K cat/Km in test [4] amounted to 5330 M⁻¹ s⁻¹; in test [5], 1990 M⁻¹ s⁻¹.

Take `CC1=C(CCCCCC(=O)OCCN(C)C)C(=O)c2ccccc2C1=O`: in test [1], the Cytotoxicity result was “inactive”.

For `CC1=C(CCCCCc2nnnn2CCC#N)C(=O)c2ccccc2C1=O`, the Cytotoxicity result in test [1] is “inactive”.

In the case of `CC1=C(CCCC(=O)NCCC#N)C(=O)c2ccccc2C1=O`, in test [1], the Cytotoxicity result was “inactive”.

In the case of `CC1=C(CCCCC(=O)O)C(=O)c2ccccc2C1=O`, in test [1], the Cytotoxicity result is “inactive”.

Take `CC1=C(CCCCCC(=O)O)C(=O)c2ccccc2C1=O`: in test [1], the Cytotoxicity entry is “inactive”.

Consider `CC1=C(CCCCC(=O)NCCC#N)C(=O)c2ccccc2C1=O`, for which the Cytotoxicity result in test [1] is “inactive”.

In the case of `CC1=C(CCCCCC(=O)NCCC#N)C(=O)c2ccccc2C1=O`, the Cytotoxicity entry in test [1] was “inactive”.
